# In PubChem BioAssay:
# Calls of active or inactive are those of the source.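 Rule for the calls, unless noted: active = viability at or under a set limit in both replicates, limit being median viability minus 3 SD (cut at about 48% in these data, passing the limit was not always enough); inconclusive = at or under the limit in just one replicate; inactive = at or above the limit in both replicates.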
# Legend:
# [1] = reduced viability of SK-BR-3 breast cancer cells – cell-based, 24 h, human, pilot screen (AID 572;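 active = viability at or below 10% of carrier control in both of two separate runs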;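 note: compound exposure lasted between 18 and 24 h rather than exactly 24 h; 100% = carrier-treated control wells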); conditions: SK-BR-3 viability, CellTiter-Glo luminescence, at 10 µM, stronger effect = lower value
# [2] = HUVEC growth inhibition – cell-based, human, primary screen (AID 575;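 active = viability at or below 30% in both replicate assays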;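 note: 100% = median of untreated cell wells with 0.1% DMSO on each plate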); conditions: HUVEC proliferation, CellTiter-Glo luminescence, 72 h; at 10 µM; stronger effect = lower value
# Method in brief: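 Test system – primary HUVEC, no more than 12 passages · Dosing – one dose, 10 µM final, 0.1% DMSO · Times – 72 h treatment at 37 °C · Measured by – ATP-based CellTiter-Glo luminescent read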
# [3] = H69AR cell proliferation blockers – human, duplicate replicates, primary screen (AID 580); conditions: H69AR lung tumor cells viability, ATP luminescence, 72 h; at 10 µM; stronger effect = lower value;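 note: 100% = mean luminescence of untreated wells and 0% = no signal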
# [4] = MRP1 drug-resistance reversers in H69AR cells – cell-based, doxorubicin co-treatment, pilot screen (AID 601;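 active = viability loss from added drug above about 55%, and viability with drug at most 40%, in both replicates, limit read from the data, passing the limit was not always enough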); conditions: CellTiter-Glo, 72 h, at 10 µM; for differential viability (reversal): stronger effect = higher value
# [5] = yeast transport mutant growth inhibition pilot in 384-well plates, post-Golgi transport modulator project (AID 636; in the data active = inhibition above about 31%); conditions: absorbance 615 nm, about 18 h, stronger effect = higher value
# [6] = growth suppression of yeast trafficking mutant, preliminary HTS, modulators of trafficking downstream of Golgi apparatus project, 1536-format plate, OD 615 nm (AID 637; in the data active = inhibition above about 30%); conditions: yeast transport mutant growth, absorbance 615 nm, 18 h; stronger effect = higher value
# [7] = H69AR cells + 2 uM doxorubicin, measured here: viability with 2 uM doxorubicin, stronger effect = lower value
# [8] = H69AR cells, compound alone cytotoxicity
SMILES,viability [1],viability [2],viability [3],differential viability (reversal) ([4]; H69AR cells + 2 uM doxorubicin),"viability [4, 7] [%]","viability [4, 8] [%]",inhibition [5],inhibition [6]
Cc1ccc(NC(=O)CSC2=C(C#N)C(c3ccc4c(c3)OCO4)CC(=O)N2)cc1C (configuration not stated),64% (inactive),92.9% (inactive),88.6% (inactive),-4.82% (inactive),93.4,88.6,7.7% (inactive),-2.55% (inactive)
CC(C)c1cc(C(=O)Nc2cccnc2)no1,110% (inactive),105% (inactive),97.3% (inactive),-0.865% (inactive),98.2,97.3,-7.73% (inactive),-0.18% (inactive)
Cc1ccc(N(C(C)C(=O)Nc2ccc(S(=O)(=O)N3CCOCC3)cc2)S(C)(=O)=O)cc1 (configuration not stated),87% (inactive),106% (inactive),99.8% (inactive),-6.04% (inactive),106,99.8,-6.3% (inactive),-7.9% (inactive)
CN(CCc1ccccn1)c1ncnc2[nH]ncc12,102% (inactive),116% (inactive),97.6% (inactive),9.97% (inactive),87.6,97.6,-6.62% (inactive),-2.36% (inactive)
O=C(Nc1cccc(NC(=O)c2ccco2)c1)c1ccc2c(c1)OCO2,106% (inactive),61% (inactive),82.4% (inactive),-4.39% (inactive),86.8,82.4,-1.18% (inactive),21.2% (inactive)
CCCCN(Cc1cc2cc(OC)ccc2[nH]c1=O)C(=O)c1ccccn1,102% (inactive),98% (inactive),102% (inactive),6.81% (inactive),95,102,-5.14% (inactive),-3.82% (inactive)
c1cc(C(c2nnnn2C2CCCC2)N2CCOCC2)ccn1 (configuration not stated),96.5% (inactive),104% (inactive),91.9% (inactive),-0.285% (inactive),92.2,91.9,-8.22% (inactive),0.16% (inactive)
CC(=O)OCC[N+](C)(C)C,102% (inactive),96.7% (inactive),92.5% (inactive),-8.23% (inactive),101,92.5,1.95% (inactive),-2.5% (inactive)
COc1ccccc1CN1CC(C(=O)NCc2cccnc2)CC1=O (configuration not stated),134% (inactive),95.5% (inactive),91.5% (inactive),2.3% (inactive),89.2,91.5,-2.99% (inactive),3.77% (inactive)
Cc1cc(C(=O)Nc2c(F)cc(F)cc2Br)no1,99% (inactive),91.9% (inactive),98.2% (inactive),-0.16% (inactive),98.4,98.2,-6.16% (inactive),4.03% (inactive)
O=C(Nc1ccc(NC(=O)C2CC2)cn1)c1ccccc1Cl,101% (inactive),98.7% (inactive),98.5% (inactive),7.09% (inactive),91.4,98.5,-2.13% (inactive),-2.91% (inactive)
Cc1ccc(CCNC(=O)C2CCC(=O)N2C2CCCC2)cc1 (configuration not stated),79% (inactive),99.7% (inactive),94.9% (inactive),13% (inactive),81.9,94.9,-2.08% (inactive),0% (inactive)
COc1ccc(C(NC(C)=O)c2ccc3cccnc3c2O)c(OC)c1 (configuration not stated),65% (inactive),3.65% (active),23% (active),-22.1% (inactive),45.1,23,-6.4% (inactive),1.09% (inactive)
CC1CN(C(=O)CSc2ncnc3sccc23)CC(C)O1 (configuration not stated),80% (inactive),103% (inactive),99.6% (inactive),-2.15% (inactive),102,99.6,-5.75% (inactive),0% (inactive)
Nc1ncnc2nc(Sc3ccc(Cl)cc3)[nH]c12,99% (inactive),96.1% (inactive),98.6% (inactive),7.52% (inactive),91.1,98.6,0.52% (inactive),4.59% (inactive)
O=C(CN(C1CCCCC1)S(=O)(=O)c1ccccc1)NCc1cccnc1,83% (inactive),103% (inactive),96% (inactive),3.4% (inactive),92.6,96,-6.76% (inactive),-0.55% (inactive)
CCCCNC(=O)OCCNC(=O)NC,98% (inactive),95.9% (inactive),98.1% (inactive),7.46% (inactive),90.7,98.1,-4.05% (inactive),-5.45% (inactive)
CC(=O)OCC(=O)[C@@]1(O)CC[C@H]2[C@@H]3CCC4=CC(=O)CC[C@]4(C)[C@H]3[C@@H](O)C[C@@]21C,101% (inactive),74.1% (inactive),100% (inactive),2.38% (inactive),97.7,100,-4.29% (inactive),-1.17% (inactive)
COCCNC(=O)NC(=O)COC(=O)Cc1ccc2c(c1)OCCO2,81% (inactive),111% (inactive),99.2% (inactive),6.6% (inactive),92.6,99.2,-2.88% (inactive),3.82% (inactive)
Cc1onc(-c2c(F)cccc2Cl)c1C(=O)Nc1nc2c(s1)CCCC2,109% (inactive),92.7% (inactive),77.3% (inactive),-27% (inactive),104,77.3,-3.29% (inactive),-1.09% (inactive)
CCOc1ccc(CCNc2nc3c(c(=O)n(C)c(=O)n3C)n2CC)cc1OCC,108% (inactive),101% (inactive),88.9% (inactive),1.88% (inactive),87,88.9,-1.73% (inactive),3.27% (inactive)
O=C(Cc1cccs1)N(c1ccccc1)C1C=CS(=O)(=O)C1 (configuration not stated),118% (inactive),107% (inactive),106% (inactive),28.9% (inactive),76.7,106,-3.07% (inactive),-1.64% (inactive)
COc1ccc(NC(=O)CSc2nc3c(c(=O)n2-c2ccc(F)cc2)SCC3)c(OC)c1,89% (inactive),91.1% (inactive),90.7% (inactive),13.1% (inactive),77.5,90.7,-6.71% (inactive),3.87% (inactive)
CCOC(=O)Nc1cc(OC)c(OC)cc1Cc1nccc2cc(OC)c(OC)cc12,113% (inactive),95.7% (inactive),87.1% (inactive),5.61% (inactive),81.5,87.1,-2.05% (inactive),28.7% (inactive)
